The target of data set [1] is Metabotropic glutamate receptor 5 (Rattus norvegicus, UniProt P31424). As to the kind of experiment: Displacement by compound of [3H]3-methoxy-5-(pyridin-2-ylethynyl)pyridine from rat cortical membranes. The data set is classed as cell membranes, Membrane. The method, boiled down: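 Native rat mGlu5 binding: rat cortical membranes, displacement of [³H]-3-methoxy-5-(pyridin-2-ylethynyl)pyridine by test compound; Ki derived.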

The target in data set [2] is Metabotropic glutamate receptor 5 (Homo sapiens, UniProt P41594). As to the kind of experiment: In vitro potency against human recombinant mGlu5 receptor was determined by [Ca2+] flux assay using glutamate as agonist. The data set is classed as functional. In short, it runs like this:
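Ltk cells stably expressing human recombinant mGlu5; automated assay of cytosolic Ca²⁺ changes by fura-2 fluorescence; IC50 from antagonist response. Mean with a spread value and n in parentheses.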

Data set [3] can be described thus: logD value was determined. The data set is classed as physicochemical. Particulars: octanol/water.
Data set [4] in a line: Maximum plasma concentration of compound after p.o. administration. It counts as ADME, organism-based. Also on record: route oral. Particulars: rat, po. In short, it runs like this:
(§1)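 Rat pharmacokinetics with two dosing regimens. In one, iv at 2 mg/kg with po at 10 mg/kg. In the other, iv at 1 mg/kg with po at 2 mg/kg. Bioavailability, clearance, half-life and Cmax come from plasma after each route.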

The nature of data set [5]: Plasma clearance of compound upon p.o. administration at 10 mg/kg. Particulars: rat, po, read-out: Clp. It counts as ADME, organism-based. Also on record: dose 10 mg/kg, route oral. The method, boiled down: as §1
Data set [6] is described as follows: Half-life of compound after i.v. administration. The data set is classed as ADME, organism-based. The note with it: rat, in vivo, iv. The method, boiled down:
as §1

Data set [7] can be described thus: Plasma clearance of compound upon i.v. administration at 2 mg/kg. Particulars: rat, iv, read-out: Clp. The arrangement: dose 2 mg/kg, route intravenous. The data set is classed as ADME, organism-based. In short, it runs like this: as §1
Data set [8] is described as follows: Bioavailability in rat (dose 10 mg/kg p.o.). The data set is classed as ADME, organism-based. Particulars: in vivo, po. The method, boiled down:
as §1

A short description of data set [9]: Bioavailability in rat (dose 2 mg/kg i.v.). It counts as ADME, organism-based. The note with it: in vivo, iv. In short, it runs like this:
as §1

Data set [10] can be described thus: Plasma clearance of compound upon i.v. administration at 1 mg/kg. The note with it: rat, iv, read-out: Clp. The arrangement: dose 1 mg/kg, route intravenous. The data set is classed as ADME, organism-based. The method, boiled down:
as §1

Data set [11] is described as follows: Bioavailability of compound was determined upon p.o. administration at 2 mg/kg in rat. It counts as ADME, organism-based. The note with it: in vivo, po. In short, it runs like this:
as §1

Data set [12] is described as follows: Plasma clearance of compound upon p.o. administration at 2 mg/kg. It counts as ADME, organism-based. The arrangement: dose 2 mg/kg, route oral. Particulars: rat, po, read-out: Clp. In short, it runs like this: as §1
The nature of data set [13]: Bioavailability of compound was determined upon i.v. administration at 1 mg/kg in rat. Particulars: in vivo, iv. The data set is classed as ADME, organism-based. In short, it runs like this: as §1

One may read the Ki as a measure of affinity in units of concentration, obtained from inhibition or displacement. A lower Ki goes with tighter binding. One may read the IC50 as the midpoint of a concentration-inhibition curve. As usually defined, the logD is the decadic logarithm of the distribution of all forms, ionised or not, between an organic phase and buffer at a given pH. The low end stands for a more hydrophilic compound, the high end for a more lipophilic compound. As a reminder, the Cmax is the highest concentration seen after dosing. One may read the half-life as how long it takes for the measured level to halve. A high value points to slow decline. The bioavailability is dose-corrected exposure relative to a reference, in per cent. High values mean much systemic uptake, low ones little systemic uptake.

Sequence of Metabotropic glutamate receptor 5 (Homo sapiens, UniProt P41594) (P41594 whole entry): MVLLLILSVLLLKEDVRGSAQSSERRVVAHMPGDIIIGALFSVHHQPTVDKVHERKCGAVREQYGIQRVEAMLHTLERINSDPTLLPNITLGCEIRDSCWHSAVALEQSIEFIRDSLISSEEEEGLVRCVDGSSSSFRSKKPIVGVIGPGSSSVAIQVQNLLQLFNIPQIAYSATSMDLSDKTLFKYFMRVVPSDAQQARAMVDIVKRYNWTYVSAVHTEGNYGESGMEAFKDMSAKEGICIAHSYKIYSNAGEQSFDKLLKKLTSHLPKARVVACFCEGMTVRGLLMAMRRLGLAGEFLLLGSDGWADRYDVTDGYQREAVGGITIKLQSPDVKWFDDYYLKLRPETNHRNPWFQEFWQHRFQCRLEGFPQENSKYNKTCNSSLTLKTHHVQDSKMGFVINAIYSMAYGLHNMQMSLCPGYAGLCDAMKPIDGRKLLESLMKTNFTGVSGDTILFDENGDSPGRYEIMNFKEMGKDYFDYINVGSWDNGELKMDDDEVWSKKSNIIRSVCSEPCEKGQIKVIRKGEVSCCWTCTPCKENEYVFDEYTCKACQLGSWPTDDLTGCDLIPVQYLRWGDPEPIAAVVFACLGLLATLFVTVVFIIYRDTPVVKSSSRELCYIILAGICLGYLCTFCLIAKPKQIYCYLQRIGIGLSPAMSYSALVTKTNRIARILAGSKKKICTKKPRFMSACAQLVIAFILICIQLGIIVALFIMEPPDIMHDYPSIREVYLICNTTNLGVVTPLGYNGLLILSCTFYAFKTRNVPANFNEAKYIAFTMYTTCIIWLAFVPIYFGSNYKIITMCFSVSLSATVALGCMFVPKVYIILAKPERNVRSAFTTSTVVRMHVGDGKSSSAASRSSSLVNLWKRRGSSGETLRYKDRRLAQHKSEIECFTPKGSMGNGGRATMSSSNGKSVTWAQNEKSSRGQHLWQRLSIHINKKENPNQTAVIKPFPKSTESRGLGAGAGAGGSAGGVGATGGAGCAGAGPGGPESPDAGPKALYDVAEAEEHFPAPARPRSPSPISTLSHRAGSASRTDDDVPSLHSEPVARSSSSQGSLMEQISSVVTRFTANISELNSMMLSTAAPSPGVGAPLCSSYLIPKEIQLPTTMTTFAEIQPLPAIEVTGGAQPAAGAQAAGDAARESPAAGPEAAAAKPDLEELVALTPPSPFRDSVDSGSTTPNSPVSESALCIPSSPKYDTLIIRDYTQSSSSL
Sequence of Metabotropic glutamate receptor 5 (Rattus norvegicus, UniProt P31424) (P31424 whole entry): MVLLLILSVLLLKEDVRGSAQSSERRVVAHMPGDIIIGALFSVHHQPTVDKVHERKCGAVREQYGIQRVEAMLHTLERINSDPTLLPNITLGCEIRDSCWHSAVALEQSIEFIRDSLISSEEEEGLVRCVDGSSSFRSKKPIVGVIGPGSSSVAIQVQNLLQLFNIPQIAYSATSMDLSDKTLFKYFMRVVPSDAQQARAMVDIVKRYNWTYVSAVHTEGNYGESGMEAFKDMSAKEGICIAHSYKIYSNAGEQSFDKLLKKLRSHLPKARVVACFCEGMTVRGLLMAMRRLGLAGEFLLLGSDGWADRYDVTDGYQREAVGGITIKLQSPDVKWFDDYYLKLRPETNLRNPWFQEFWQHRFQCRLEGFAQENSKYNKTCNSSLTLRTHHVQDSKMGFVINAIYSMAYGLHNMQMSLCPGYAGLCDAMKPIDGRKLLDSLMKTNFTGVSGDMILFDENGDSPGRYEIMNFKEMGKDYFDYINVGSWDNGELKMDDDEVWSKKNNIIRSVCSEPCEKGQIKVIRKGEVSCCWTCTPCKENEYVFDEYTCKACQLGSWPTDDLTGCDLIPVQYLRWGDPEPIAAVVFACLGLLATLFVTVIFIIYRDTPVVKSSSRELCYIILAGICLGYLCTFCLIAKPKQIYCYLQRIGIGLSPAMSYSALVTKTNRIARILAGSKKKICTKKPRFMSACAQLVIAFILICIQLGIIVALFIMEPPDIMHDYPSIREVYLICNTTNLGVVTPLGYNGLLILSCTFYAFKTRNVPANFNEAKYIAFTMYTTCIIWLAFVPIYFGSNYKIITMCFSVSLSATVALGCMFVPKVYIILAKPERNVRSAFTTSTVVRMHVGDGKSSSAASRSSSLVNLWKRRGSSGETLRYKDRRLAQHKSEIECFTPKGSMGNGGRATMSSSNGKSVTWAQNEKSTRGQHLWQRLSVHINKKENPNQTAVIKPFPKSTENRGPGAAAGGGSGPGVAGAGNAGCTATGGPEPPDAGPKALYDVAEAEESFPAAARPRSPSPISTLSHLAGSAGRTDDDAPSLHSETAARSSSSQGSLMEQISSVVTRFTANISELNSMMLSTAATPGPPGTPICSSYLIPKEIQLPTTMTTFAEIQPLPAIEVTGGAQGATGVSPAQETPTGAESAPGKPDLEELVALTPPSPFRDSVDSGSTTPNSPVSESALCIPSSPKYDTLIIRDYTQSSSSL

For the compound `Cc1nc(C#Cc2cncc(-c3ccccn3)c2)cs1`, in data set [1], the Ki turned out to be 28 nM. Moreover, the IC50 in data set [2] is 22 nM. Moreover, in [3], the logD came out at 2.8.
As for `Cc1nc(C#Cc2cncc(-c3ccccc3)c2)cs1`, the Ki in data set [1] worked out at 40 nM. For the same compound, the IC50 in data set [2] came out at 2 nM. This compound gave a logD in data set [3] of 4.1.
For the compound `Cc1nc(C#Cc2ccccc2)cs1`, the Ki in data set [1] amounted to 9 nM. For the same compound, in [2], the IC50 is 4 nM.
In [4], `Cc1nc(C#Cc2ccc(-c3cccnc3)nc2)cs1` yielded a Cmax of 6500 nM. Moreover, the CL/F in data set [5] stood at 15 mL/min/kg. The compound also showed a half-life in data set [6] of 0.8 h. The clearance in data set [7] turned out to be 15 mL/min/kg. The bioavailability in data set [8] and in [9] was 100% in each case. For the same compound, in [3], the logD was determined as 3.1.
As for `Cc1nc(C#Cc2cncc(-c3cccnc3)c2)cs1`, the clearance in data set [10] came to 29 mL/min/kg. Further, the Cmax in data set [4] is 800 nM. Further, in [1], the affinity, expressed as Ki, was 1 nM. In addition, the bioavailability in data set [11] and in data set [13] was 26% in each case. Further, the half-life in data set [6] was 1.6 h. Further, the IC50 in data set [2] worked out at 3 nM. Besides, the CL/F in data set [12] was determined as 29 mL/min/kg. Also, in data set [3], the logD stood at 2.4.
Compound `Cc1nc(C#Cc2ccncc2)cs1` came in with a Ki in data set [1] of 218 nM. In addition, in data set [2], the concentration for half-maximal inhibition (IC50) was 127 nM.
In data set [1], `Cc1nc(C#Cc2cncc(-c3ccncc3)c2)cs1` returned an inhibition constant (Ki) of 15 nM. In addition, the IC50 in data set [2] was 18 nM. For the same compound, the logD in data set [3] was 2.6.
The matching figures for `Cc1nc(C#Cc2ccccc2C)cs1`: 51 nM, 15 nM and 3.8.
Compound `Cc1cccc(C#Cc2csc(C)n2)c1` showed a logD in data set [3] of 3.9.
In turn, `Cc1nc(C#Cc2cccnc2)cs1` registered a Cmax in data set [4] of 2000 nM. Moreover, the CL/F in data set [5] is 28 mL/min/kg. In [6], the half-life was 8.3 h. Besides, the clearance in data set [7] came to 28 mL/min/kg. The bioavailability in data set [8] and in [9] was 16% throughout.
In the case of `Cc1nc(C#Cc2ccc(-c3ccncc3)nc2)cs1`, the Ki in data set [1] came out at 21 nM. Further, the IC50 in data set [2] was 29 nM. Further, the logD in data set [3] turned out to be 2.9.
For `Cc1nc(C#Cc2ccc(-c3ccccc3)cc2)cs1` the same measures were 43 nM, 22 nM and 5.
The compound `Cc1nc(C#Cc2ccccc2-c2ccccc2)cs1` yielded a Ki in data set [1] of 145 nM. Further, the IC50 in data set [2] is 423 nM.
`Cc1ccc(C#Cc2csc(C)n2)cc1`: the Ki in [1] worked out at 638 nM. Also, in [2], the IC50 turned out to be 845 nM. The compound also came in with a logD in [3] of 3.9.
Consider `Cc1nc(C#Cc2cccc(-c3ccccc3)c2)cs1`, for which the logD in data set [3] worked out at 4.1.
Consider `Cc1nc(C#Cc2ccccn2)cs1`, for which the Ki in [1] turned out to be 54 nM.
In the case of `Cc1nc(C#Cc2ccc(-c3ccccc3)nc2)cs1`, the logD in [3] stood at 3.9.
As for `Cc1nc(C#Cc2ccc(-c3ccccn3)nc2)cs1`, in data set [1], the affinity, expressed as Ki, was 16 nM. Further, the IC50 in data set [2] amounted to 4 nM. This compound also showed a logD in data set [3] of 3.7.

For the origin of these results see ChEMBL document CHEMBL1137127 (Bioorg Med Chem Lett, 2004).
